Source: ChEMBL document CHEMBL1125330, “N-substituted pyrazino[2,3-c][1,2,6]thiadiazine 2,2-dioxides. A new class of diuretics” (J Med Chem, 1992)

How the values were obtained:
Rattus norvegicus [1] = experiment: Mean potassium excretion in rats when compound administered at 80 mg/kg po and vehicle dosed at 297.03 umol/kg; format: ADME, organism-based; set-up: dose 80 mg/kg, route oral; details: in vivo
Summary of the method: (§1)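 Male Sprague-Dawley rats (HC/CFY, 175-200 g) fasted and water-deprived 18 h before and during the test. Dosed by gavage at 2.5-160 mg/kg in 1% carboxymethyl cellulose/0.1% Tween 80, 0.5 mL/100 g bw. Immediately hydrated with water (2.5 mL/100 g bw, po). Urine collected 6 h in metabolic cages; Na+ and K+ by flame photometry; mean mequiv/6 h/kg bw; nonpaired Student t-test.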

Rattus norvegicus [2] = experiment: Mean Chlorine excretion in rats when compound administered at 20 mg/kg po and vehicle dosed at 74.26 umol/kg; format: ADME, organism-based; set-up: dose 20 mg/kg, route oral; details: in vivo
Summary of the method: (§2)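 Male Sprague-Dawley rats (HC/CFY, 175-200 g), no food or water for 18 h before and during the test. Single gavage dose (2.5-160 mg/kg; vehicle 1% carboxymethyl cellulose/0.1% Tween 80, 0.5 mL/100 g bw), then distilled water 2.5 mL/100 g bw po. Individual metabolic cages, 6 h urine. K+ by flame photometry, Cl- colorimetric, as mequiv/6 h/kg bw; unpaired Student t-test vs control.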

[3] = Acute toxicity in mice when given po; format: organism-based; details: mouse, in vivo, read-out: DL50 (the source's name)
Summary of the method: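 Male Swiss mice (SPF, HC/CFLP strain, 20–25 g), oral dosing; mortality followed over 15 days; LD50 derived by the Litchfield and Wilcoxon method.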

Rattus norvegicus [4] = experiment: Mean Chlorine excretion in rats when compound administered at 10 mg/kg po and vehicle dosed at 37.13 umol/kg; format: ADME, organism-based; set-up: dose 10 mg/kg, route oral; details: in vivo; summary of the method: as §2
Rattus norvegicus [5] = experiment: Mean sodium excretion in rats when compound administered at 5 mg/kg po and vehicle dosed at 18.56 umol/kg; format: ADME, organism-based; set-up: dose 5 mg/kg, route oral; details: in vivo; summary of the method: as §1
Rattus norvegicus [6] = experiment: Mean potassium excretion in rats when compound administered at 5 mg/kg po and vehicle dosed at 18.56 umol/kg; format: ADME, organism-based; set-up: dose 5 mg/kg, route oral; details: in vivo; summary of the method: as §1
Rattus norvegicus [7] = experiment: Mean urinary output in rats when compound administered at 5 mg/kg po and vehicle dosed at 18.56 umol/kg; format: ADME, organism-based, Urine; set-up: dose 5 mg/kg, route oral; details: in vivo
Summary of the method: (§3)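 Water-loaded male Sprague-Dawley rats (HC/CFY, 175-200 g) fasted and without water for 18 h. Oral gavage of 2.5-160 mg/kg in 1% CMC with 0.1% Tween 80, then distilled water 2.5 mL/100 g po. Urine collected 6 h in metabolic cages, mean output in mL/6 h/kg bw. Unpaired Student t-test against vehicle; dose-response by linear regression.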

Rattus norvegicus [8] = experiment: Mean sodium excretion in rats when compound administered at 0 mg/kg po and vehicle dosed at 0 umol/kg; format: ADME, organism-based; set-up: dose 0 mg/kg, route oral; details: in vivo; summary of the method: as §1
Rattus norvegicus [9] = experiment: Mean urinary output in rats when compound administered at 0 mg/kg po and vehicle dosed at 0 umol/kg; format: ADME, organism-based, Urine; set-up: dose 0 mg/kg, route oral; details: in vivo; summary of the method: as §3
Rattus norvegicus [10] = experiment: Mean Chlorine excretion in rats when compound administered at 5 mg/kg po and vehicle dosed at 18.56 umol/kg; format: ADME, organism-based; set-up: dose 5 mg/kg, route oral; details: in vivo; summary of the method: as §2
Rattus norvegicus [11] = experiment: Mean urinary output in rats when compound administered at 2.5 mg/kg po and vehicle dosed at 9.28 umol/kg; format: ADME, organism-based, Urine; set-up: dose 2.5 mg/kg, route oral; details: in vivo; summary of the method: as §3
Rattus norvegicus [12] = experiment: Mean sodium excretion in rats when compound administered at 2.5 mg/kg po and vehicle dosed at 9.28 umol/kg; format: ADME, organism-based; set-up: dose 2.5 mg/kg, route oral; details: in vivo; summary of the method: as §1
Rattus norvegicus [13] = experiment: Mean urinary output in rats when compound administered at 80 mg/kg po and vehicle dosed at 297.03 umol/kg; format: ADME, organism-based, Urine; set-up: dose 80 mg/kg, route oral; details: in vivo; summary of the method: as §3
Rattus norvegicus [14] = experiment: Urinary sodium 3h after the compound was administered 100 mg/kg po in rat; format: ADME, organism-based, Urine; set-up: dose 100 mg/kg, route oral; details: in vivo
Summary of the method: (§4)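 Onset and duration study in fasted, water-loaded male Sprague-Dawley rats housed two per metabolic cage, six pairs per group. Single oral dose given, then water 2.5 mL/100 g po. Urine volume and sodium (flame photometry) measured over 0-1, 1-2, 2-3, 3-4 and 4-6 h intervals. Mean values compared with vehicle by Student t-test.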

Rattus norvegicus [15] = experiment: Volume of urine 2 hr after the compound was administered 100 mg/kg po in rat; format: ADME, organism-based; set-up: dose 100 mg/kg, route oral; details: in vivo
Summary of the method: (§5)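 Onset/duration protocol: male Sprague-Dawley rats (HC/CFY, 175-200 g), food and water withdrawn for 18 h before and during the test. Single gavage dose in 1% carboxymethyl cellulose/0.1% Tween 80 (0.5 mL/100 g bw), then distilled water load (2.5 mL/100 g bw po). Two rats per metabolic cage, six pairs per group. Urine collected at 0-1, 1-2, 2-3, 3-4 and 4-6 h; Na+ by flame photometry. Vehicle controls; nonpaired Student t-test.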

Rattus norvegicus [16] = experiment: Post dosing time interval of maximum activity; format: functional
Summary of the method: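 Interval of peak activity taken from timed urine collections (0-1, 1-2, 2-3, 3-4, 4-6 h) after a single oral dose in water-loaded fasted rats, […]. Urine volume and Na+ excretion followed over time.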

Rattus norvegicus [17] = experiment: Mean Chlorine excretion in rats when compound administered at 40 mg/kg po and vehicle dosed at 148.52 umol/kg; format: ADME, organism-based; set-up: dose 40 mg/kg, route oral; details: in vivo; summary of the method: as §2
Rattus norvegicus [18] = experiment: Mean sodium excretion in rats when compound administered at 20 mg/kg po and vehicle dosed at 74.26 umol/kg; format: ADME, organism-based; set-up: dose 20 mg/kg, route oral; details: in vivo; summary of the method: as §1
Rattus norvegicus [19] = experiment: Mean sodium excretion in rats when compound administered at 40 mg/kg po and vehicle dosed at 148.52 umol/kg; format: ADME, organism-based; set-up: dose 40 mg/kg, route oral; details: in vivo; summary of the method: as §1
Rattus norvegicus [20] = experiment: Urinary sodium 2 hr after the compound was administered 100 mg/kg po in rat; format: ADME, organism-based, Urine; set-up: dose 100 mg/kg, route oral; details: in vivo; summary of the method: as §4
Rattus norvegicus [21] = experiment: Dose required to produce an excretion of 2 mequiv of Na+/kg bw/6h vs control groups; format: functional
Summary of the method: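 Male Sprague-Dawley rats (HC/CFY, 175-200 g), fasted and water-deprived 18 h before and during the test. Compound dosed by gavage in 1% carboxymethyl cellulose/0.1% Tween 80, then water load 2.5 mL/100 g bw po. Urine collected 6 h in metabolic cages; Na+ by flame photometry. Effective doses vs vehicle controls derived by linear regression of dose-response data.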

Rattus norvegicus [22] = species: Rattus norvegicus; experiment: Mean sodium excretion in rats (Control/Drug treatment value); value 0.35/2.88; format: ADME, organism-based; details: in vivo
Rattus norvegicus [23] = experiment: Mean potassium excretion in rats when compound administered at 2.5 mg/kg po and vehicle dosed at 9.28 umol/kg; format: ADME, organism-based; set-up: dose 2.5 mg/kg, route oral; details: in vivo; summary of the method: as §2
Rattus norvegicus [24] = experiment: Mean Chlorine excretion in rats when compound administered at 0 mg/kg po and vehicle dosed at 0 umol/kg; format: ADME, organism-based; set-up: dose 0 mg/kg, route oral; details: in vivo
Rattus norvegicus [25] = experiment: Urinary sodium 6 hr after the compound was administered 100 mg/kg po in rat; format: ADME, organism-based, Urine; set-up: dose 100 mg/kg, route oral; details: in vivo; summary of the method: as §4
Rattus norvegicus [26] = experiment: Urinary sodium 1 hr after the compound was administered 100 mg/kg po in rat; format: ADME, organism-based, Urine; set-up: dose 100 mg/kg, route oral; details: in vivo; summary of the method: as §4
Rattus norvegicus [27] = experiment: Volume of urine 4 hr after the compound was administered 100 mg/kg po in rat; format: ADME, organism-based; set-up: dose 100 mg/kg, route oral; details: in vivo; summary of the method: as §5
Rattus norvegicus [28] = experiment: Mean urinary output in rats when compound administered at 40 mg/kg po and vehicle dosed at 148.52 umol/kg; format: ADME, organism-based, Urine; set-up: dose 40 mg/kg, route oral; details: in vivo; summary of the method: as §3
Rattus norvegicus [29] = experiment: Mean urinary output in rats when compound administered at 10 mg/kg po and vehicle dosed at 37.13 umol/kg; format: ADME, organism-based, Urine; set-up: dose 10 mg/kg, route oral; details: in vivo; summary of the method: as §3
Rattus norvegicus [30] = experiment: Mean potassium excretion in rats when compound administered at 160 mg/kg po and vehicle dosed at 594.07 umol/kg; format: ADME, organism-based; set-up: dose 160 mg/kg, route oral; details: in vivo; summary of the method: as §2
Rattus norvegicus [31] = experiment: Volume of urine 1 hr after the compound was administered 100 mg/kg po in rat; format: ADME, organism-based; set-up: dose 100 mg/kg, route oral; details: in vivo; summary of the method: as §5
Rattus norvegicus [32] = experiment: Mean Chlorine excretion in rats when compound administered at 160 mg/kg po and vehicle dosed at 594.07 umol/kg; format: ADME, organism-based; set-up: dose 160 mg/kg, route oral; details: in vivo; summary of the method: as §2
Rattus norvegicus [33] = experiment: Mean potassium excretion in rats when compound administered at 40 mg/kg po and vehicle dosed at 148.52 umol/kg; format: ADME, organism-based; set-up: dose 40 mg/kg, route oral; details: in vivo; summary of the method: as §2

CCc1nc2c(nc1C)C(N)=NS(=O)(=O)N2CC
K (Rattus norvegicus [1]): 2.06 m equiv 6hr-1 kg-1 (body weight)-1
Cl- (Rattus norvegicus [2]): 3.99 m equiv 6hr-1 kg-1 (body weight)-1
LD50 [3]: 1840 mg/kg
Cl- (Rattus norvegicus [4]): 2.67 m equiv 6hr-1 kg-1 (body weight)-1
Na (Rattus norvegicus [5]): 0.8 m equiv 6hr-1 kg-1 (body weight)-1
K (Rattus norvegicus [6]): 0.52 m equiv 6hr-1 kg-1 (body weight)-1
V (Rattus norvegicus [7]): 25.06 ml 6hr-1 (kg of body weight)-1
Na (Rattus norvegicus [8]): 0.43 m equiv 6hr-1 kg-1 (body weight)-1
V (Rattus norvegicus [9]): 21.96 ml 6hr-1 (kg of body weight)-1
Cl- (Rattus norvegicus [10]): 1.83 m equiv 6hr-1 kg-1 (body weight)-1
V (Rattus norvegicus [11]): 20.52 ml 6hr-1 (kg of body weight)-1
Na (Rattus norvegicus [12]): 0.45 m equiv 6hr-1 kg-1 (body weight)-1
V (Rattus norvegicus [13]): 62.99 ml 6hr-1 (kg of body weight)-1
Urinary Na+ (Rattus norvegicus [14]): 0.56 m equiv
Urine volume (Rattus norvegicus [15]): 8.7 mL
Time (Rattus norvegicus [16]): 2 h
Cl- (Rattus norvegicus [17]): 6.37 m equiv 6hr-1 kg-1 (body weight)-1
Na (Rattus norvegicus [18]): 1.7 m equiv 6hr-1 kg-1 (body weight)-1
Na (Rattus norvegicus [19]): 3.63 m equiv 6hr-1 kg-1 (body weight)-1
Urinary Na+ (Rattus norvegicus [20]): 0.67 m equiv
ED2 (Rattus norvegicus [21]): 14.62 mg/kg
Na (Rattus norvegicus [22]): 8.2
K (Rattus norvegicus [23]): 0.46 m equiv 6hr-1 kg-1 (body weight)-1
Cl- (Rattus norvegicus [24]): 1.02 m equiv 6hr-1 kg-1 (body weight)-1
Urinary Na+ (Rattus norvegicus [25]): 0.16 m equiv
Urinary Na+ (Rattus norvegicus [26]): 0.15 m equiv
Urine volume (Rattus norvegicus [27]): 2.71 mL
V (Rattus norvegicus [28]): 59.12 ml 6hr-1 (kg of body weight)-1
V (Rattus norvegicus [29]): 32.6 ml 6hr-1 (kg of body weight)-1
K (Rattus norvegicus [30]): 2.35 m equiv 6hr-1 kg-1 (body weight)-1
Urine volume (Rattus norvegicus [31]): 1.84 mL
Cl- (Rattus norvegicus [32]): 9.28 m equiv 6hr-1 kg-1 (body weight)-1
K (Rattus norvegicus [33]): 1.25 m equiv 6hr-1 kg-1 (body weight)-1
